In ChEMBL document CHEMBL3875229, “Potent Antifungal Synergy of Phthalazinone and Isoquinolones with Azoles Against Candida albicans” (ACS Med Chem Lett, 2017):
One block for each compound: values may come before it.

Key:
[1] = Antifungal activity against Candida albicans clinical isolate 45 after 16 hrs in presence of 0.5 ug/ml of isavuconazole by broth microdilution assay; format: functional
[2] = Antifungal activity against fluconazole-resistant Candida albicans clinical isolate 26 after 16 hrs in presence of 32 ug/ml fluconazole by broth microdilution assay; format: functional
[3] = Antifungal activity against fluconazole-resistant Candida albicans clinical isolate 36 after 16 hrs in presence of 64 ug/ml fluconazole by broth microdilution assay; format: functional
[4] = test system: Candida albicans; test: Antifungal activity against Candida albicans HLY4123 at 0.015 nM to […] after 16 hrs in presence of […] of fluconazole by checkerboard assay; format: functional
Outline: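 Analogue and fluconazole were combined in a checkerboard format against C. albicans HLY4123. Fractional inhibitory concentration indices were calculated, with 0.5 taken as the upper limit for pharmacological synergy.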

[5] = Antifungal activity against fluconazole-resistant Candida albicans clinical isolate 33 after 16 hrs in presence of 64 ug/ml fluconazole by broth microdilution assay; format: functional
[6] = test system: Candida albicans; test: microbe, parasite or virus in culture; conditions: HLY4123, 16 h
[7] = test system: Candida albicans; test: Antifungal activity against Candida albicans HLY4123 after 16 hrs in presence of 0.05 ug/ml of fluconazole by ten fold serial dilution method; format: functional; conditions: HLY4123, 16 h
[8] = Antifungal activity against fluconazole-resistant Candida albicans clinical isolate 45 after 16 hrs in presence of 96 ug/ml fluconazole by broth microdilution assay; format: functional
[9] = test system: Candida albicans; test: Antifungal activity against Candida albicans HLY4123 after 16 hrs in presence of 0.001 ug/ml of isavuconazole by ten fold serial dilution method; format: functional; conditions: HLY4123, 16 h
[10] = Antifungal activity against fluconazole-resistant Candida albicans clinical isolate 17 after 16 hrs in presence of 12 ug/ml fluconazole by broth microdilution assay; format: functional
[11] = Antifungal activity against Candida albicans clinical isolate 8 in presence of fluconazole; format: functional
Outline: (§1)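 Dose-dependent broth microdilution against fluconazole-resistant clinical isolates. Analogue concentration was varied while fluconazole was held fixed at each isolate's own MIC50, measured separately for fluconazole alone. EC50 is given as arithmetic mean ± SD of three independent experiments.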

[12] = Antifungal activity against Candida albicans clinical isolate 2 in presence of fluconazole; format: functional; outline: as §1

Compound: COc1cc(Br)ccc1-n1nc(C(=O)NCC(=O)NCCC2=CCCCC2)c2ccccc2c1=O
- EC50 [1]: 13 nM
- EC50 [2]: 17 nM
- EC50 [3]: 20 nM
- fractional inhibitory concentration index (FICI) [4]: <0.12
- EC50 [5]: 72 nM
- EC50 [6]: 1 nM
- EC50 [7]: 7 nM
- EC50 [8]: 65 nM
- EC50 [9]: 4 nM
- EC50 [10]: 39 nM

Compound: Cc1c(Cl)ccc2c1NC(=O)[C@@]21[C@H]2C(=O)N(c3ccccc3)C(=O)[C@H]2[C@H]2CN(C(=O)OCc3ccccc3)CCN21
- EC50 [6]: 0.3 nM

Compound: COc1ccc(-n2nc(C(=O)NCC(=O)NCCC3=CCCCC3)c3ccccc3c2=O)c(OC)c1
- EC50 [11]: 220 nM
- EC50 [12]: 470 nM
- EC50 [6]: 15 nM
- EC50 [7]: 49 nM

Compound: COc1cc(Br)ccc1-n1cc(C(=O)NCC(=O)NCCC2=CCCCC2)c2ccccc2c1=O
- EC50 [1]: 110 nM
- EC50 [2]: 11 nM
- EC50 [3]: 32 nM
- fractional inhibitory concentration index (FICI) [4]: <0.17
- EC50 [5]: 371 nM
- EC50 [6]: 3 nM
- EC50 [7]: 24 nM
- EC50 [8]: 170 nM
- EC50 [9]: 6 nM
- EC50 [10]: 74 nM

Compound: COc1cc(Br)ccc1-n1cc(C(=O)NCCc2ccccc2)c2ccccc2c1=O
- EC50 [6]: 220 nM

Compound: COc1cc(Br)ccc1-n1cc(C(=O)NCC(=O)NCCc2ccccc2)c2ccccc2c1=O
- EC50 [6]: 20 nM

Compound: COc1cc(Br)ccc1-n1cc(C(=O)N[C@@H](CCCCNC(=O)OCc2ccccc2Cl)C(=O)NCCC2=CCCCC2)c2ccccc2c1=O
- EC50 [6]: 23 nM

Further lines, results first:

- EC50 [6]: > 100000 nM
Compound: COc1cc(Br)ccc1-n1cc(C(=O)NCC(=O)NCCC2=CCCCC2)c2ccc(C#CCCCO)cc2c1=O

- EC50 [6]: 65 nM
Compound: COc1cc(C)ccc1-n1cc(C(=O)NCC(=O)NCCC2=CCCCC2)c2ccccc2c1=O

- EC50 [6]: 230 nM
Compound: COc1cc(Br)ccc1-n1cc(C(=O)NCC(=O)NCCC2=CCCCC2)c2sccc2c1=O

- EC50 [6]: 33 nM
Compound: COc1ccc(-n2cc(C(=O)NCC(=O)NCCC3=CCCCC3)c3ccccc3c2=O)c(OC)c1

- EC50 [6]: > 100000 nM
Compound: COc1cc(C#CCCCO)ccc1-n1cc(C(=O)NCC(=O)NCCC2=CCCCC2)c2ccccc2c1=O

- EC50 [6]: 3 nM
Compound: COc1cc(Br)ccc1-n1cc(C(=O)NCC(=O)NCCC2=CCCCC2)c2ccc(Br)cc2c1=O

- EC50 [6]: > 10000 nM
Compound: COc1cc(Br)ccc1-n1cc(C(=O)NCC(=O)NCCC2=CCCCC2)c2occc2c1=O
